Test results as given in ChEMBL document CHEMBL3734685, “2-Aminopyrimidines as dual adenosine A1/A2A antagonists” (Eur J Med Chem, 2015).
The source made the active and inactive calls. The rule behind the calls is not given here.

Legend:
Adenosine receptor A2a = Adenosine receptor A2a (Rattus norvegicus, UniProt P30543); test: Displacement of [3H]NECA from adenosine A2A receptor in Sprague-Dawley rat striatal membranes after 1 hr by scintillation counting analysis; parameters: species or system Striatum, Membrane
Adenosine receptor A1 = target: T1, Adenosine receptor A1 (Rattus norvegicus, UniProt P25099); test: Displacement of [3H]DPCPX from adenosine A1 receptor in Sprague-Dawley rat whole brain membranes after 1 hr by scintillation counting analysis; parameters: species or system Membrane
T1 sequence (P25099 whole entry): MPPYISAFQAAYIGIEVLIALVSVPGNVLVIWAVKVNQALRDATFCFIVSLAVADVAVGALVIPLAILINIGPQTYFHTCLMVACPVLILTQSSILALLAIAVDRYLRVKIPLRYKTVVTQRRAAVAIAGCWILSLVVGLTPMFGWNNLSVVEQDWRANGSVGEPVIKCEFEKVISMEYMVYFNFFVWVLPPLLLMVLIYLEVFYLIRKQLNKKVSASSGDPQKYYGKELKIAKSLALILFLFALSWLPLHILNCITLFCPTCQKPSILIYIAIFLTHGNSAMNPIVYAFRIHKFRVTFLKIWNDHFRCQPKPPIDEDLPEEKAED
Procedure, shortened: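 Male rat whole-brain homogenate in 50 mM Tris (pH 7.7), ~5 mg original tissue per incubation, with 0.1 units adenosine deaminase and 0.1 nM [3H]DPCPX. Incubated 1 h, filtered on GF/B, counted by scintillation. IC50 from one-site competition, converted to Ki by Cheng-Prusoff. Duplicates, mean ± SEM.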

Rattus norvegicus [1] = species on record: Rattus norvegicus; test: Selectivity index, ratio of Ki for adenosine A2A receptor in Sprague-Dawley rat striatal membranes to Ki for adenosine A1 receptor in Sprague-Dawley rat whole brain membranes
Procedure, shortened: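 Ratio of two Ki values. A2A: rat striatal membranes (~10 mg tissue) in 50 mM Tris pH 7.7 with 10 mM MgCl2, 0.2 units adenosine deaminase, 50 nM CPA and 4 nM [3H]NECA. A1: whole-brain membranes with [3H]DPCPX 0.1 nM. Test compound 0–100 µM, 1 h incubation, filtration and scintillation counting. Non-specific binding with 100 µM CPA. Duplicate determinations.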

[2] = Cytotoxicity against human HeLa cells assessed as cell viability at 1 uM after 24 hrs by MTT assay; format: cell-based; conditions: read-out: Activity
Procedure, shortened: (§1)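 HeLa cells grown to confluence in DMEM with 10% FBS, penicillin/streptomycin and fungizone at 37 °C, 10% CO2. Seeded at 500 000 cells/well, then after 24 h switched to serum-free DMEM with test compound (DMSO stocks, filtered). Exposure lasted 24 h at 37 °C. Read-out was MTT 0.5%, 2 h in the dark, formazan dissolved in isopropanol, absorbance 560. Formic-acid lysis set 0% viability and untreated wells 100%. Triplicate, mean ± SD.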

[3] = Cytotoxicity against human HeLa cells assessed as cell viability at 10 uM after 24 hrs by MTT assay; format: cell-based; conditions: read-out: Activity; procedure, shortened: as §1
Rattus norvegicus [4] = test: Reduction in haloperiodol induced catalepsy time in Sprague-Dawley rat at 0.1 to 2 mg/kg, ip dosed 30 mins after halperiodol challenge measured 60 mins after halperiodol challenge
Rattus norvegicus [5] = test: Reduction in haloperiodol induced catalepsy time in Sprague-Dawley rat at 1 to 2 mg/kg, ip dosed 30 mins after halperiodol challenge measured 60 mins after halperiodol challenge

Chain of Adenosine receptor A2a (P30543 whole entry): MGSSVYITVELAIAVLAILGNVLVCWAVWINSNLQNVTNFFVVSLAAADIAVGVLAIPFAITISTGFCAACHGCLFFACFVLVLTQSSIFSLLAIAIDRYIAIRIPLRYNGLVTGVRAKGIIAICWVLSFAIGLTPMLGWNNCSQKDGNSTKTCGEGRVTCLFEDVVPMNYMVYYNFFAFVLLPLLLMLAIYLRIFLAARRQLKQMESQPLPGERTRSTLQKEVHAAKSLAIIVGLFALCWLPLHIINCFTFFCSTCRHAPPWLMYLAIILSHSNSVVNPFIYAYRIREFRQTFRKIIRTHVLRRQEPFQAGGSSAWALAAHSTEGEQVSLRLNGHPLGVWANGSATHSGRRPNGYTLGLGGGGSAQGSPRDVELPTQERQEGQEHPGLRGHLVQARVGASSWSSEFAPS

COc1ccc(-c2cc(-c3ccc(C)o3)nc(N)n2)cc1OC
Ki (Adenosine receptor A2a): 2780 nM
Ki (Adenosine receptor A1): 650 nM
Ratio Ki (Rattus norvegicus [1]): 4.3

Cc1ccc(-c2cc(-c3cccc(C(=O)N4CCCC4)c3)nc(N)n2)o1
Ki (Adenosine receptor A2a): 58.2 nM
Ki (Adenosine receptor A1): 36.8 nM
Ratio Ki (Rattus norvegicus [1]): 1.6
viability at 24 h, 1 µM [2]: 101%
viability at 24 h, 10 µM [3]: 67.9%

Cc1ccc(-c2cc(-c3cccc(C(=O)N4CCCCC4)c3)nc(N)n2)o1
Ki (Adenosine receptor A2a): 6.34 nM
Ki (Adenosine receptor A1): 9.54 nM
Ratio Ki (Rattus norvegicus [1]): 0.7
viability at 24 h, 1 µM [2]: 64.3%
viability at 24 h, 10 µM [3]: 61.6%
Activity (Rattus norvegicus [4]): Active

Cc1ccc(-c2cc(-c3ccc(Cl)cc3)nc(N)n2)o1
Ki (Adenosine receptor A2a): 3320 nM
Ki (Adenosine receptor A1): 434 nM
Ratio Ki (Rattus norvegicus [1]): 7.6

Nc1nc(-c2cccc(Cl)c2)cc(-c2ccco2)n1
Ki (Adenosine receptor A2a): 245 nM
Ki (Adenosine receptor A1): 39.1 nM
Ratio Ki (Rattus norvegicus [1]): 6.3

CCN1CCN(C(=O)c2cccc(-c3cc(-c4ccc(C)o4)nc(N)n3)c2)CC1
Ki (Adenosine receptor A2a): 30.9 nM
Ki (Adenosine receptor A1): 37.5 nM
Ratio Ki (Rattus norvegicus [1]): 0.8
viability at 24 h, 1 µM [2]: 65.7%
viability at 24 h, 10 µM [3]: 60.1%

COc1cccc(-c2cc(-c3ccc(C)o3)nc(N)n2)c1
Ki (Adenosine receptor A2a): 409 nM
Ki (Adenosine receptor A1): 145 nM
Ratio Ki (Rattus norvegicus [1]): 2.8

Nc1nc(-c2ccc(F)cc2)cc(-c2ccco2)n1
Ki (Adenosine receptor A2a): 257 nM
Ki (Adenosine receptor A1): 158 nM
Ratio Ki (Rattus norvegicus [1]): 1.6

Nc1nc(-c2ccccc2)cc(-c2cccc(Cl)c2)n1
Ki (Adenosine receptor A2a): 948 nM
Ki (Adenosine receptor A1): 22.8 nM
Ratio Ki (Rattus norvegicus [1]): 42

Cc1ccc(-c2cc(-c3cccc(C(=O)N4CCN(C)CC4)c3)nc(N)n2)o1
Ki (Adenosine receptor A2a): 16.3 nM
Ki (Adenosine receptor A1): 136 nM
Ratio Ki (Rattus norvegicus [1]): 0.1
viability at 24 h, 1 µM [2]: 107%
viability at 24 h, 10 µM [3]: 76.8%
Activity (Rattus norvegicus [5]): Active

Cc1ccc(-c2cc(-c3cccc(C(=O)N4CCOCC4)c3)nc(N)n2)o1
Ki (Adenosine receptor A2a): 29.3 nM
Ki (Adenosine receptor A1): 52.1 nM
Ratio Ki (Rattus norvegicus [1]): 0.6
viability at 24 h, 1 µM [2]: 98.6%
viability at 24 h, 10 µM [3]: 81.7%

COc1cccc(-c2cc(-c3ccco3)nc(N)n2)c1
Ki (Adenosine receptor A2a): 249 nM
Ki (Adenosine receptor A1): 61.4 nM
Ratio Ki (Rattus norvegicus [1]): 4.1

Cc1ccc(-c2cc(-c3cccc(Cl)c3)nc(N)n2)o1
Ki (Adenosine receptor A2a): 399 nM
Ki (Adenosine receptor A1): 129 nM
Ratio Ki (Rattus norvegicus [1]): 3.1
